# Activity calls are given as the source filed them.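 Rule for the calls, unless noted: active = visually confirmed hit in the image check and inhibition above 20%; inconclusive = visually confirmed hit but inhibition not above 20%; inactive = no visual hit in the image check.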
# Columns and labels:
# [1] = inhibitors of TNFa-induced NFkB p65 translocation, primary screen, imaging, HUVEC, MLSMR starter and 10KST1 sets (AID 438;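 active = inhibition above 20% together with a positive visual image hit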;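 note: compound added about 3h40 before a 20 min TNFalpha stimulation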;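 for inhibition: signal is the nuclear over cytoplasmic p65 intensity ratio per well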); conditions: HUVEC TNFa-induced p65 nuclear translocation; cell count: measured here: nuclei count (cytotoxicity indicator), at 2.08 µM; inhibition: at 2 µM, stronger effect = higher value, 0% TNFa-plus-vehicle, 100% no-TNFa wells
# [2] = reduction of polyQ htt aggregates in cells – imaging, exon1htt(103Q)mCFP cells, high-content imaging, primary screen (AID 483;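 active = visual image review flags a hit and inhibition of aggregation exceeds 20%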;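 note: compound exposure lasted 3 days before fixation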;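 for nuclei count: percent of the per-plate median nuclei count of sample wells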); conditions: exon1htt(103Q)mCFP cell line, aggregate imaging, at 2 µM; inhibition of aggregation: stronger effect = higher value; nuclei count: measured here: cell count, toxicity
# [3] = endothelial E-selectin expression blockers – imaging, HUVEC, immunofluorescence, MLSMR starter and 10KST1 sets, primary screen (AID 487); conditions: HUVEC TNFalpha-induced E-selectin immunofluorescence imaging, at 2 µM; inhibition: stronger effect = higher value; nuclei count: measured here: cell number, toxicity;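 for inhibition: signal is fraction of cell area covered by stained E-selectin grains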;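 for nuclei count: 100% = median nuclei count of all wells on the same plate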
# [4] = biological target: Voltage-gated potassium channel subunit beta-2 (Rattus norvegicus) (UniProt P62483); test: inhibitors of rat Kvbeta2 reductase activity – biochemical, NADPH fluorescence, primary screen (AID 622;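 active = fluorescence slope higher than the sample average by over 3 SD, cut at about -0.22 in these data, passing the limit was not always enough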;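 note: slope of raw intensity against log time taken from 70 to 1610 s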); conditions: recombinant KvBeta, 4-cyanobenzaldehyde reduction, at 10 µM, stronger effect = higher value
# Voltage-gated potassium channel subunit beta-2 (Rattus norvegicus), sequence (P62483 whole entry, looked up): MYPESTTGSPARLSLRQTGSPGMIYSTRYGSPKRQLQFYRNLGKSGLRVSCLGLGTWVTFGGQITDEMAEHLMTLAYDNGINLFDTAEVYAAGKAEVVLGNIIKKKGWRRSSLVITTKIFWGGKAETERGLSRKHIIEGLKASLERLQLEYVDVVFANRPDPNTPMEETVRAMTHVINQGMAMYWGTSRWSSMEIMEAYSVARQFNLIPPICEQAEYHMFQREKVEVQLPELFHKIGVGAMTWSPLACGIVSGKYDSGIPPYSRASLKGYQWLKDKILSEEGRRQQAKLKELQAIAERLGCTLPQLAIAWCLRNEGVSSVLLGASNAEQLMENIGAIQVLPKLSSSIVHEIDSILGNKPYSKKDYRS
# [5] = biological target: Voltage-gated potassium channel subunit beta-2 (Rattus norvegicus) (UniProt P62483); test: enhancers of rat Kvbeta2 NADPH turnover – biochemical, NADPH fluorescence, primary screen (AID 623;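 active = NADPH fluorescence slope more negative than the mean of all samples by about 3 SD, 99.7% confidence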;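 note: fluorescence intensity change per second fitted from 20 to 320 s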); conditions: Recombinant KvBeta, NADPH fluorescence decrease slope, 10 min; at 10 µM; stronger effect = lower value
# [6] = biological target: Muscarinic acetylcholine receptor M4 (Homo sapiens) (UniProt P08173); test: M4-linked GIRK flux change, two-sided – cell-based, HEK293 M4/GIRK, thallium flux, BTC-AM, M4 allosteric agonist project, primary screen (AID 625;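 active = fluorescence slope after compound addition differing from the mean of all tested samples at 99.7% confidence, mostly higher but some lower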;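 note: thallium influx through GIRK channels coupled to M4 in HEK293 cells with BTC-AM dye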); conditions: at 10 µM, actives lie on both sides
# Muscarinic acetylcholine receptor M4 (Homo sapiens), sequence (P08173 whole entry, looked up): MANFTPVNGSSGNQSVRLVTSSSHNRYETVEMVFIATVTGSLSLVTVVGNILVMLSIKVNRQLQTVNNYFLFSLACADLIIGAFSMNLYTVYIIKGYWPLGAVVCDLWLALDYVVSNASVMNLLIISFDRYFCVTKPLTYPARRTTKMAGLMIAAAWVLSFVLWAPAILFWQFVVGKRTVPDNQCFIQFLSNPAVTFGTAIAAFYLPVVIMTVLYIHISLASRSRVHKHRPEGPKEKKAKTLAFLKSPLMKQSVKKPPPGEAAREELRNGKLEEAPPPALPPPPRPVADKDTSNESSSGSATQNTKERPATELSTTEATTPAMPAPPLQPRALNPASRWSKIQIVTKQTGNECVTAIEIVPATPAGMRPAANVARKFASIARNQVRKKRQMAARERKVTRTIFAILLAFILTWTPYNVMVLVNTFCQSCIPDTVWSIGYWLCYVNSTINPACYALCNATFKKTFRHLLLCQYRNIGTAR
# Outline: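 Material: HEK293 cells with M4 receptor and GIRK channels; Times: cells overnight at 37 °C, BTC-AM loading 1 h, reads 2 min total; Technique: kinetic BTC-AM fluorescence sampled at 1 Hz, 10 s pre-addition baseline; Read-out basis: slope over 15–24 s of trace normalized to starting intensity; Controls: carbachol positive, DMSO negative.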
# [7] = blockers of RIG-like receptor reporter activation – cell-based, Sendai virus stimulus, luciferase, 10K MLSCN set, TLR/RLR signaling modifier project, primary screen (AID 602276;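 active = inhibition at or above 50% at 10 µM; inactive = inhibition below 50%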;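 note: firefly luciferase from ISG56 promoter only with Renilla not read in this screen; 0% = Sendai virus plus DMSO and 100% = medium plus DMSO without virus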); conditions: HEK293 RL24 IRF3 luciferase reporter, at 10 µM, stronger effect = higher value
# [8] = TLR3 IRF3 reporter activation blockers – cell-based, poly I:C stimulus, luciferase, 10K MLSCN set, primary screen (AID 602277;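 active = inhibition of the reporter signal at or above 50%; inactive = inhibition below 50%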); conditions: HEK293-TLR3 RL24 IRF3 luciferase reporter, at 10 µM, stronger effect = higher value
structure (smiles),measurement,setting,value
CCCCn1c(SCC(=O)c2ccc3c(c2)OCCO3)nnc1-c1ccco1,cell count,[1],528
same,inhibition,[1],-12.7% (inactive)
same,inhibition of aggregation,[2],-5.2% (inactive)
same,nuclei count,[2],108%
same,inhibition,[3],15.4% (inactive)
same,nuclei count,[3],110%
same,fluorescence slope,[4],-0.483 (inactive)
same,NADPH fluorescence slope,[5],0.00011 (inactive)
same,fluorescence slope,[6],0.00599 (inactive)
same,inhibition,[7],6.03% (inactive)
same,inhibition,[8],12.4% (inactive)
CC1(C)CC(=O)c2cnc(NC(=O)CSc3nc4ccccc4o3)nc2C1,cell count,[1],257
same,inhibition,[1],-5.5% (inactive)
same,inhibition of aggregation,[2],-24.6% (inactive)
same,nuclei count,[2],87.1%
same,inhibition,[3],-79.9% (inactive)
same,nuclei count,[3],107%
same,fluorescence slope,[4],-0.294 (inactive)
same,NADPH fluorescence slope,[5],-1.5e-05 (inactive)
same,fluorescence slope,[6],0.00793 (inactive)
same,inhibition,[7],-3.99% (inactive)
same,inhibition,[8],20% (inactive)
O=C1CNCc2[nH]c3ccccc3c2N1c1ccccc1,cell count,[1],377
same,inhibition,[1],3.9% (inactive)
same,inhibition of aggregation,[2],9.4% (inactive)
same,nuclei count,[2],104%
same,inhibition,[3],-124% (inactive)
same,nuclei count,[3],118%
same,fluorescence slope,[4],-0.509 (inactive)
same,NADPH fluorescence slope,[5],-3.5e-05 (inactive)
same,fluorescence slope,[6],0.00541 (inactive)
same,inhibition,[7],17.2% (inactive)
same,inhibition,[8],17.9% (inactive)
Cc1ccc(Cn2c(SCC(C)C)nc3c2c(=O)n(C)c(=O)n3C)cc1,cell count,[1],468
same,inhibition,[1],-1.3% (inactive)
same,inhibition of aggregation,[2],-13.4% (inactive)
same,nuclei count,[2],111%
same,inhibition,[3],-65.5% (inactive)
same,nuclei count,[3],119%
same,fluorescence slope,[4],-0.468 (inactive)
same,NADPH fluorescence slope,[5],-0.000354 (inactive)
same,fluorescence slope,[6],0.00373 (inactive)
same,inhibition,[7],16.7% (inactive)
same,inhibition,[8],14.4% (inactive)
CCOc1ccc(C2/C(=C(/O)c3ccccc3)C(=O)C(=O)N2CCCN(C)C)cc1OC (centres undefined),cell count,[1],411
same,inhibition,[1],-1.1% (inactive)
same,inhibition of aggregation,[2],-13.7% (inactive)
same,nuclei count,[2],102%
same,inhibition,[3],-29.6% (inactive)
same,nuclei count,[3],92.2%
same,fluorescence slope,[4],-0.446 (inactive)
same,NADPH fluorescence slope,[5],-4.1e-05 (inactive)
same,fluorescence slope,[6],0.00491 (inactive)
same,inhibition,[7],19.2% (inactive)
same,inhibition,[8],15.1% (inactive)
COc1ccccc1CNS(=O)(=O)c1cccc(S(=O)(=O)N2CCOCC2)c1,cell count,[1],676
same,inhibition,[1],25.1% (inactive)
same,inhibition of aggregation,[2],7.8% (inactive)
same,nuclei count,[2],116%
same,inhibition,[3],19.5% (inactive)
same,nuclei count,[3],117%
same,fluorescence slope,[4],-0.401 (inactive)
same,NADPH fluorescence slope,[5],2.6e-05 (inactive)
same,fluorescence slope,[6],0.00588 (inactive)
same,inhibition,[7],10.7% (inactive)
same,inhibition,[8],19.2% (inactive)
CCOC(=O)c1cc2oc(C)cc2n1CC(=O)OC1CCCCC1,cell count,[1],353
same,inhibition,[1],5.3% (inactive)
same,inhibition of aggregation,[2],-10.9% (inactive)
same,nuclei count,[2],110%
same,inhibition,[3],-13.6% (inactive)
same,nuclei count,[3],102%
same,fluorescence slope,[4],-0.584 (inactive)
same,NADPH fluorescence slope,[5],-2.1e-06 (inactive)
same,fluorescence slope,[6],0.00678 (inactive)
same,inhibition,[7],1.83% (inactive)
same,inhibition,[8],16.4% (inactive)
O=C(C1CCN(S(=O)(=O)N2CCC3(CC2)OCCO3)CC1)N1CCOCC1,cell count,[1],648
same,inhibition,[1],14.8% (inactive)
same,inhibition of aggregation,[2],17.5% (inactive)
same,nuclei count,[2],89.1%
same,inhibition,[3],28.9% (inactive)
same,nuclei count,[3],96.9%
same,fluorescence slope,[4],-0.571 (inactive)
same,NADPH fluorescence slope,[5],-8.3e-05 (inactive)
same,fluorescence slope,[6],0.00319 (inactive)
same,inhibition,[7],-6.46% (inactive)
same,inhibition,[8],-2.34% (inactive)
Cc1ccccc1CSCC(=O)c1c(N)n(C)c(=O)n(C)c1=O,cell count,[1],395
same,inhibition,[1],2.8% (inactive)
same,inhibition of aggregation,[2],-5.9% (inactive)
same,nuclei count,[2],96.5%
same,inhibition,[3],34.1% (inactive)
same,nuclei count,[3],103%
same,fluorescence slope,[4],-0.475 (inactive)
same,NADPH fluorescence slope,[5],3.9e-05 (inactive)
same,fluorescence slope,[6],0.00961 (inactive)
same,inhibition,[7],-5.02% (inactive)
same,inhibition,[8],-20.8% (inactive)
O=C(COc1ccccc1Cl)N1CCCC1,cell count,[1],236
same,inhibition,[1],11.7% (inactive)
same,inhibition of aggregation,[2],-1.6% (inactive)
same,nuclei count,[2],83.7%
same,inhibition,[3],-66.3% (inactive)
same,nuclei count,[3],152%
same,fluorescence slope,[4],-0.528 (inactive)
same,NADPH fluorescence slope,[5],2.9e-05 (inactive)
same,fluorescence slope,[6],0.00495 (inactive)
same,inhibition,[7],-16% (inactive)
same,inhibition,[8],-18.4% (inactive)
N#CC(C(=O)Nc1ccccc1)=C1CCCCC1,cell count,[1],356
same,inhibition,[1],-8.4% (inactive)
same,inhibition of aggregation,[2],-8% (inactive)
same,nuclei count,[2],108%
same,inhibition,[3],-98.6% (inactive)
same,nuclei count,[3],131%
same,fluorescence slope,[4],-0.516 (inactive)
same,NADPH fluorescence slope,[5],-4.4e-05 (inactive)
same,fluorescence slope,[6],0.0049 (inactive)
same,inhibition,[7],-3.44% (inactive)
same,inhibition,[8],-28.2% (inactive)
CCCn1c(NC(=O)C2COc3ccccc3O2)nc2ccccc21 (centres undefined),cell count,[1],496
same,inhibition,[1],1% (inactive)
same,inhibition of aggregation,[2],-4.8% (inactive)
same,nuclei count,[2],98.3%
same,inhibition,[3],-56% (inactive)
same,nuclei count,[3],102%
same,fluorescence slope,[4],-0.467 (inactive)
same,NADPH fluorescence slope,[5],0.000114 (inactive)
same,fluorescence slope,[6],0.00578 (inactive)
same,inhibition,[7],15.8% (inactive)
same,inhibition,[8],17.5% (inactive)
COc1cc2nc(C3CCC3)n(NC(=O)C3CCCC(OC)C3)c(=O)c2cc1OC (centres undefined),cell count,[1],609
same,inhibition,[1],-8.8% (inactive)
same,inhibition of aggregation,[2],-18% (inactive)
same,nuclei count,[2],106%
same,inhibition,[3],-30.3% (inactive)
same,nuclei count,[3],107%
same,fluorescence slope,[4],-0.266 (inactive)
same,NADPH fluorescence slope,[5],-1.2e-05 (inactive)
same,fluorescence slope,[6],0.00583 (inactive)
same,inhibition,[7],15.8% (inactive)
same,inhibition,[8],9.02% (inactive)
Brc1ccc(-c2nnc3sc(CN4CCC5(CC4)OCCO5)cn23)cc1,cell count,[1],414
same,inhibition,[1],3.2% (inactive)
same,inhibition of aggregation,[2],-6.9% (inactive)
same,nuclei count,[2],112%
same,inhibition,[3],-185% (inactive)
same,nuclei count,[3],130%
same,fluorescence slope,[4],-0.57 (inactive)
same,NADPH fluorescence slope,[5],-1.2e-05 (inactive)
same,fluorescence slope,[6],0.00615 (inactive)
same,inhibition,[7],11.1% (inactive)
same,inhibition,[8],14% (inactive)
O=C(Cn1ccc2ccccc2c1=O)NCCC(=O)N1CCN(C2CCCCC2)CC1,cell count,[1],510
same,inhibition,[1],-3.8% (inactive)
same,inhibition of aggregation,[2],10.9% (inactive)
same,nuclei count,[2],83.8%
same,inhibition,[3],15.7% (inactive)
same,nuclei count,[3],110%
same,fluorescence slope,[4],-0.395 (inactive)
same,NADPH fluorescence slope,[5],2.2e-05 (inactive)
same,fluorescence slope,[6],0.00596 (inactive)
same,inhibition,[7],9.9% (inactive)
same,inhibition,[8],18.5% (inactive)
COc1cc(NS(=O)(=O)c2ccc(Br)s2)cc(OC)c1,cell count,[1],596
same,inhibition,[1],10.2% (inactive)
same,inhibition of aggregation,[2],-27.3% (inactive)
same,nuclei count,[2],99.5%
same,inhibition,[3],-77.9% (inactive)
same,nuclei count,[3],94.3%
same,fluorescence slope,[4],-0.402 (inactive)
same,NADPH fluorescence slope,[5],6.7e-05 (inactive)
same,fluorescence slope,[6],0.00547 (inactive)
same,inhibition,[7],9.26% (inactive)
same,inhibition,[8],10% (inactive)
Cc1cccc(N(CC(N)=O)S(C)(=O)=O)c1C,cell count,[1],369
same,inhibition,[1],-5.2% (inactive)
same,inhibition of aggregation,[2],6.8% (inactive)
same,nuclei count,[2],100%
same,inhibition,[3],-129% (inactive)
same,nuclei count,[3],122%
same,fluorescence slope,[4],-0.551 (inactive)
same,NADPH fluorescence slope,[5],-0.000105 (inactive)
same,fluorescence slope,[6],0.00412 (inactive)
same,inhibition,[7],11% (inactive)
same,inhibition,[8],14.1% (inactive)
Cc1cc(-c2ccccc2)nc2cc(C(N)=O)nn12,cell count,[1],331
same,inhibition,[1],-5.5% (inactive)
same,inhibition of aggregation,[2],14.7% (inactive)
same,nuclei count,[2],86.6%
same,inhibition,[3],-129% (inactive)
same,nuclei count,[3],116%
same,fluorescence slope,[4],-0.424 (inactive)
same,NADPH fluorescence slope,[5],-2.5e-05 (inactive)
same,fluorescence slope,[6],0.0052 (inactive)
same,inhibition,[7],15.9% (inactive)
same,inhibition,[8],13.7% (inactive)
COc1ccccc1NS(=O)(=O)c1ccc(NC(=O)c2nc3ncccn3n2)cc1,cell count,[1],266
same,inhibition,[1],8.8% (inactive)
same,inhibition of aggregation,[2],8.5% (inactive)
same,nuclei count,[2],86.7%
same,inhibition,[3],-14% (inactive)
same,nuclei count,[3],93%
same,fluorescence slope,[4],-0.571 (inactive)
same,NADPH fluorescence slope,[5],-7.6e-05 (inactive)
same,fluorescence slope,[6],0.0057 (inactive)
same,inhibition,[7],17.6% (inactive)
same,inhibition,[8],13.9% (inactive)

# From PubChem BioAssay
